Test results taken from ChEMBL document CHEMBL2062417, “Biotinylated quercetin as an intrinsic photoaffinity proteomics probe for the identification of quercetin target proteins” (Bioorg Med Chem, 2011).
Active and inactive are the calls of the source. No cut-off for these calls is given here.

Assays:
[1] = test system: Jurkat; assay: Inhibition of heat shock-induced HSP70 expression in human Jurkat cells at 145 uM treated 2 hrs before beat shock challenge measured after 8 hrs by Western blotting; type: functional, cell-based
Method in brief: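 Jurkat cells (low basal HSP70) got 145 μM compound or DMSO vehicle for 2 h, then a 30 min 43 °C heat shock and 8 h recovery at 37 °C. HSP70 and actin were read by Western blot. Controls were unheated cells and heated cells with no additive.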

[2] = molecular target: Calcium/calmodulin-dependent protein kinase type II subunit beta (Homo sapiens, UniProt Q13554); assay: Inhibition of CAMK2 using autocamtide-2 as substrate after 30 mins by PKLight assay
Sequence of Calcium/calmodulin-dependent protein kinase type II subunit beta (Q13554 whole entry): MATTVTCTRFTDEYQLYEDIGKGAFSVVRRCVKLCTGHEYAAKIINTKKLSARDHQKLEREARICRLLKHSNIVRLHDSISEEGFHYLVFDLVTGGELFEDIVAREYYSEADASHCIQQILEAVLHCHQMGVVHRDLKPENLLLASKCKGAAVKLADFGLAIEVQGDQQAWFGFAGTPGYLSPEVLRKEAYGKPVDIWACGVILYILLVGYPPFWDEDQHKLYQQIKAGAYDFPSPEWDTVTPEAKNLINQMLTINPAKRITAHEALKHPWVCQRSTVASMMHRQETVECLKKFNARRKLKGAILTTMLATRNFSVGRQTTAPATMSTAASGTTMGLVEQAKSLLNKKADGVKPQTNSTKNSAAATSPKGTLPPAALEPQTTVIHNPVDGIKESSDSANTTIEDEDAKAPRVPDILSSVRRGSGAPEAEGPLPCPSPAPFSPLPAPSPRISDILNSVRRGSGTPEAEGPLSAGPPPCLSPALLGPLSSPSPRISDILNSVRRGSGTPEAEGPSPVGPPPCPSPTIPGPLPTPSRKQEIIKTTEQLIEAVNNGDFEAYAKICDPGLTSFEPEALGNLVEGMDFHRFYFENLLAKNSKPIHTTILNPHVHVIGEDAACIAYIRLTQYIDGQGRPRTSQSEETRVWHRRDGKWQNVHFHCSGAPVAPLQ

O=c1c(O)c(-c2ccc(O)c(O)c2)oc2cc(O)cc(O)c12 [QUERCETIN]
inhibition [1]: Active
IC50 [2]: 3 µM
